Activity calls are given as the source filed them. The rule behind the calls is not given here.
What was measured:
[1] = molecular target: D(2) dopamine receptor (Homo sapiens, UniProt P14416); experiment: Displacement of [3H]N-methylspiperone from human D2L receptor expressed in HEK293T cell membrane incubated for 1 hr by MicroBeta scintillation counting method; assay type: cell membranes
How it was run: (§1)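 Membranes from stably transfected HEK293 cells (hD2L, hD3 or hD4.4), 20 μg (D2, D3) or 30 μg (D4) protein/well. Incubated 1 h at room temperature in EBSS binding buffer, pH 7.4, with 0.4 nM [3H]N-methylspiperone and 10 half-log dilutions in triplicate. 10 μM (+)-butaclamol defines nonspecific binding. GF filtration, scintillation counting.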

[2] = molecular target: D(3) dopamine receptor (Homo sapiens, UniProt P35462); experiment: Displacement of [3H]N-methylspiperone from human D3R receptor expressed in HEK293T cell membrane incubated for 1 hr by MicroBeta scintillation counting method; assay type: cell membranes
D(3) dopamine receptor, sequence (P35462 whole entry): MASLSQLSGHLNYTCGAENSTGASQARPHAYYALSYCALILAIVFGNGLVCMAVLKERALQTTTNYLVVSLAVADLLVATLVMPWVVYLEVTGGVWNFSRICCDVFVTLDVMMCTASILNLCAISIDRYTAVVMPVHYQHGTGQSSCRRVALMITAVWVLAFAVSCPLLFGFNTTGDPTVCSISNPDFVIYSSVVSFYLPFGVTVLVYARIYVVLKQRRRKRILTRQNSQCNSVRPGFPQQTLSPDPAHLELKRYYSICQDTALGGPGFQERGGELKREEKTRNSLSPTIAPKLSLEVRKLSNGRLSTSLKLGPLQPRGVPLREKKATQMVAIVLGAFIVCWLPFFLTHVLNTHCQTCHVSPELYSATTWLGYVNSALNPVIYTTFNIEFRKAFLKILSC
How it was run: as §1, with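 “counting. Ki by Cheng–Prusoff from ≥3 experiments; selectivity is the Ki ratio.” for “counting.”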

[3] = Selectivity ratio of Ki for displacement of [3H]N-methylspiperone from human D3R expressed in HEK293T cell membrane to Ki for displacement of [3H]N-methylspiperone from human D4.4 receptor expressed in HEK293T cell membrane
[4] = Selectivity ratio of Ki for displacement of [3H]N-methylspiperone from human D2L receptor expressed in HEK293T cell membrane to Ki for displacement of [3H]N-methylspiperone from human D4.4 receptor expressed in HEK293T cell membrane
[5] = molecular target: T1, D(4) dopamine receptor (Homo sapiens, UniProt P21917); experiment: Displacement of [3H]7-OH-DPAT from human D4.4 receptor expressed in HEK293T cell membrane incubated for 1.5 hrs by MicroBeta scintillation counting method; assay type: cell membranes
T1 sequence (P21917 whole entry): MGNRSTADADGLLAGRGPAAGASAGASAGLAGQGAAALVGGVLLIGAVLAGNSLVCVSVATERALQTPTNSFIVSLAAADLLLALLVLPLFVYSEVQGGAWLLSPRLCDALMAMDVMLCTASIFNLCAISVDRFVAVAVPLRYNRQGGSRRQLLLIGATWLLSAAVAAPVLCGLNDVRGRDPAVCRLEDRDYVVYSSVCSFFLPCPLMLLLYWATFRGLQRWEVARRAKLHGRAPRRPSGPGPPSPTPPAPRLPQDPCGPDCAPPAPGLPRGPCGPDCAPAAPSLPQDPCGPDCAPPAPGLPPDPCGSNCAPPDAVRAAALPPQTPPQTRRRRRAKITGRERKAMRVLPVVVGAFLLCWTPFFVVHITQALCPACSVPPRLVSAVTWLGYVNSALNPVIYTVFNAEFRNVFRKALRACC
How it was run: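 Fresh membranes from HEK293 cells stably expressing hD4.4 (about 50–60 μg protein/well) in 50 mM Tris, 10 mM MgCl2, 1 mM EDTA, pH 7.4. Radioligand was 3 nM final; incubation 1.5 h at room temperature. Nonspecific binding was set with 10 μM (+)-butaclamol; DMSO was 3% final. Ten half-log dilutions were run in triplicate, then filtered. Ki came from IC50 by Cheng–Prusoff, from at least three independent experiments.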

[6] = molecular target: T1, D(4) dopamine receptor; experiment: Displacement of [3H]N-methylspiperone from human D4.4 receptor expressed in HEK293T cell membrane incubated for 1 hr by MicroBeta scintillation counting method; assay type: cell membranes
[7] = molecular target: T1, D(4) dopamine receptor; experiment: Antagonist activity at D4R (unknown origin) expressed in human HEK293T cells assessed as inhibition of dopamine-induced beta arrestin-2 recruitment pretreated for 10 mins followed by dopamine addition and measured after 2.5 mins by BRET assay; assay type: functional, cell-based
[8] = molecular target: T1, D(4) dopamine receptor; experiment: Antagonist activity at D4R (unknown origin) expressed in human HEK293T cells assessed as inhibition of dopamine-induced Gi protein activation pretreated for 10 mins followed by dopamine addition and measured after 2.5 mins by BRET assay; assay type: functional, cell-based
[9] = molecular target: T2, D(4) dopamine receptor (Homo sapiens) (UniProt P21917); experiment: Agonist activity at D4R (unknown origin) expressed in human HEK293T cells assessed as G0 protein activation measured after 2.5 mins by BRET assay relative to control; assay type: functional, cell-based
T2 sequence (whole entry): T1 sequence (P21917 whole entry)
How it was run: (§2)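 Transiently transfected HEK293T cells (15 μg plasmid cDNA, polyethyleneimine, 6 h, assayed after 48 h). Gαi1 or GαoA fused to RLuc8 and Gγ2 to mVenus for G protein activation; D4 receptor fused to RLuc8 and β-arrestin to mVenus for recruitment. About 2×10^5 cells/well in PBS with 0.1% glucose and 200 μM Na bisulfite. Coelenterazine H 5 μM. Read 530/485 nm; RLuc8-only background subtracted.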

[10] = molecular target: T1, D(4) dopamine receptor; experiment: Antagonist activity at D4R (unknown origin) expressed in human HEK293T cells assessed as inhibition of dopamine-induced G0 protein activation pretreated for 10 mins followed by dopamine addition and measured after 2.5 mins by BRET assay; assay type: functional, cell-based
[11] = molecular target: T2, D(4) dopamine receptor (Homo sapiens); experiment: Agonist activity at D4R (unknown origin) expressed in human HEK293T cells assessed as Gi protein activation measured after 2.5 mins by BRET assay relative to control; assay type: functional, cell-based; how it was run: as §2
[12] = molecular target: T2, D(4) dopamine receptor (Homo sapiens); experiment: Agonist activity at D4R (unknown origin) expressed in human HEK293T cells assessed as beta arrestin-2 recruitment measured after 2.5 mins by BRET assay relative to control; assay type: functional, cell-based; how it was run: as §2
[13] = test system: U-251; experiment: Cytotoxicity against human U-251 cells assessed as reduction in cell viability at 10 uM incubated for 24 hrs by MTS assay; assay type: functional, cell-based
How it was run: (§3)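 Cells seeded at 5,000/well and grown to 80% confluence: T98 and U251 in EMEM with 10% serum; GSC#83 as spheres in serum-free DMEM/F12 with EGF and bFGF. Treated 24 h at 5–50 μM in DMSO, with a DMSO vehicle control. MTS reagent added and formazan absorbance read at 490 nm. n = 6; two-way ANOVA.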

[14] = test system: T98G; experiment: Cytotoxicity against human T98G cells assessed as reduction in cell viability at 5 to 50 uM incubated for 24 hrs by MTS assay; assay type: functional, cell-based; conditions: dose 5-50 µM; how it was run: as §3
[15] = test system: U-251; experiment: Cytotoxicity against human U-251 cells assessed as reduction in cell viability at 5 to 50 uM incubated for 24 hrs by MTS assay; assay type: functional, cell-based; conditions: dose 5-50 µM; how it was run: as §3
[16] = test system: T98G; experiment: Cytotoxicity against human T98G cells assessed as reduction in cell viability at 10 uM incubated for 24 hrs by MTS assay; assay type: functional, cell-based; how it was run: as §3
[17] = test system: GSC#83; experiment: Cytotoxicity against human GSC#83 cells assessed as reduction in cell viability at 5 to 50 uM incubated for 24 hrs by MTS assay; assay type: functional, cell-based; conditions: dose 5-50 µM; how it was run: as §3
[18] = test system: GSC#83; experiment: Cytotoxicity against human GSC#83 cells assessed as reduction in cell viability at 10 uM incubated for 24 hrs by MTS assay; assay type: functional, cell-based; how it was run: as §3
[19] = molecular target: T1, D(4) dopamine receptor; experiment: Agonist activity at D4R (unknown origin) expressed in human HEK293T cells assessed as beta arrestin-2 recruitment measured after 2.5 mins by BRET assay; assay type: functional, cell-based
How it was run: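 HEK293T cells transiently co-transfected with D4 receptor–RLuc8 and β-arrestin–mVenus using PEI, then harvested after 48 h. Cells were resuspended in PBS with 0.1% glucose and 200 μM Na bisulfite, at about 2×10^5 cells/well. Coelenterazine H (5 μM) was added, and ligands 2 min later. Emission was read at 485 and 530 nm 2.5 min after ligand. Net BRET was taken after subtracting the RLuc8-alone background; dose–response curves were fitted.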

[20] = molecular target: T2, D(4) dopamine receptor (Homo sapiens); experiment: Partial agonist activity at D4R (unknown origin) expressed in human HEK293T cells assessed as Gi protein activation measured after 2.5 mins by BRET assay relative to control; assay type: functional, cell-based; how it was run: as §2
[21] = molecular target: T1, D(4) dopamine receptor; experiment: Partial agonist activity at D4R (unknown origin) expressed in human HEK293T cells assessed as Gi protein activation measured after 2.5 mins by BRET assay; assay type: functional, cell-based; how it was run: as §2
[22] = molecular target: T1, D(4) dopamine receptor; experiment: Partial agonist activity at D4R (unknown origin) expressed in human HEK293T cells assessed as G0 protein activation measured after 2.5 mins by BRET assay; assay type: functional, cell-based; how it was run: as §2
[23] = molecular target: T2, D(4) dopamine receptor (Homo sapiens); experiment: Partial agonist activity at D4R (unknown origin) expressed in human HEK293T cells assessed as G0 protein activation measured after 2.5 mins by BRET assay relative to control; assay type: functional, cell-based; conditions: filed as partial agonist; how it was run: as §2

D(2) dopamine receptor, sequence (P14416 whole entry): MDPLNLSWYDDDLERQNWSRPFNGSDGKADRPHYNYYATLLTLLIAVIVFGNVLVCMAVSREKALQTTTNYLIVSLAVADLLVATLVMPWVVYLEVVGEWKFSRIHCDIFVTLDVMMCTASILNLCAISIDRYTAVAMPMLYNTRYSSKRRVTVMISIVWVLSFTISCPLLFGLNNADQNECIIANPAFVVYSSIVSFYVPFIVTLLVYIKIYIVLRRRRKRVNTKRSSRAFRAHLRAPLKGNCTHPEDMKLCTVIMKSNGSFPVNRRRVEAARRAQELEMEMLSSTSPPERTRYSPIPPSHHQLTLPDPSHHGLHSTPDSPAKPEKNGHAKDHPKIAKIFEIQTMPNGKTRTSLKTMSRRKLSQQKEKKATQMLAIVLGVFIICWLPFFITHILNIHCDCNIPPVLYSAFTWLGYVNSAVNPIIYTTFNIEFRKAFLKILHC

Structure (SMILES): O=C1CCc2ccccc2N1CCCN1CCN(c2cccc(Cl)c2)CC1
- Ki [1]: 759 nM
- Ki [2]: 282 nM
- Ratio Ki [3]: 269
- Ratio Ki [4]: 724
- Ki [5]: 0.776 nM
- Ki [6]: 1.05 nM

Structure (SMILES): COc1ccc(N2CCN(CCCN3C(=O)CCc4ccccc43)CC2)cc1
- IC50 [7]: 389 nM
- IC50 [8]: 269 nM
- Emax [9]: 0%
- Ki [1]: 20900 nM
- Ki [2]: 8320 nM
- Ratio Ki [3]: 1200
- IC50 [10]: 107 nM
- Emax [11]: 0%
- Ratio Ki [4]: 3020
- Emax [12]: 0%
- Ki [6]: 6.92 nM

Structure (SMILES): O=C1CCc2ccccc2N1CCCN1CCN(c2ccccc2Cl)CC1
- Ki [1]: 138 nM
- Ki [2]: 60.3 nM
- Ratio Ki [3]: 100
- Ratio Ki [4]: 229
- Ki [5]: 0.513 nM
- Ki [6]: 0.603 nM

Structure (SMILES): Fc1ccc(N2CCN(CCC3OCCc4ccccc43)CC2)cc1 (stereo unspecified)
- Activity [13]: Active
- Activity [14]: Active
- Activity [15]: Active
- Activity [16]: Active
- Activity [17]: Active
- Activity [18]: Active

Structure (SMILES): Cc1ccc(N2CCN(CCCN3C(=O)CCc4ccccc43)CC2)cc1
- IC50 [7]: 1230 nM
- IC50 [8]: 110 nM
- Emax [9]: 0%
- Ki [1]: 5130 nM
- Ki [2]: 1700 nM
- Ratio Ki [3]: 1740
- EC50 [19]: 16.2 nM
- IC50 [10]: 331 nM
- Emax [11]: 0%
- Ratio Ki [4]: 5250
- Emax [12]: -30.2%
- Ki [6]: 0.977 nM

Structure (SMILES): O=C1CCc2ccccc2N1CCCN1CCN(c2ccc(Cl)cc2)CC1
- IC50 [7]: 10500 nM
- IC50 [8]: 251 nM
- Emax [9]: 0%
- Ki [1]: 5500 nM
- Activity [13]: Active
- Ki [2]: 2450 nM
- Ratio Ki [3]: 3720
- Activity [14]: Active
- EC50 [19]: 51.3 nM
- IC50 [10]: 380 nM
- Activity [15]: Active
- Emax [11]: 0%
- Activity [16]: Active
- Activity [17]: Active
- Ratio Ki [4]: 8320
- Emax [12]: -43.4%
- Ki [5]: 1.48 nM
- Ki [6]: 0.661 nM
- Activity [18]: Active

Structure (SMILES): NCCc1ccc(O)c(O)c1
- Emax ([9]; filed as agonist): 100%
- Emax ([11]; filed as agonist): 100%
- Emax ([12]; filed as agonist): 100%

Structure (SMILES): Cn1nnc2c(C(N)=O)ncn2c1=O
- Activity [13]: Active
- Activity [14]: Active
- Activity [15]: Active
- Activity [16]: Active
- Activity [17]: Active
- Activity [18]: Active

Structure (SMILES): O=C1CCc2ccccc2N1CCCN1CCN(c2ccccn2)CC1
- IC50 [7]: 67.6 nM
- Ki [1]: 2750 nM
- Activity [13]: Active
- Ki [2]: 2570 nM
- Emax [20]: 26.6%
- Ratio Ki [3]: 1150
- Activity [14]: Active
- EC50 [21]: 12.3 nM
- Activity [15]: Active
- Activity [16]: Active
- EC50 [22]: 8.51 nM
- Activity [17]: Active
- Ratio Ki [4]: 1230
- Emax [12]: 0%
- Emax [23]: 46.2%
- Ki [6]: 2.24 nM
- Activity [18]: Active
